PKA-R1A act: activates the PKA-R1A holoenzyme complex; P00514+P68181; PKA-R1A dissociation, Cy5-IP20 fluorescence polarization; scaled: DMSO 0%, 113 µM cGMP 100%; activation, % at 11.4 µM; 0.083% of 340,000 active;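 active = percent activation above the mean of all tested compounds plus 3 SD, cut at about 19% in these data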;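 note: higher means more PKAc released from R1A so a rise in polarization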
APJ agonist: agonists of human APJ apelin receptor | P35414 | 0.11% of 330,000 active | CHO-K1 APJ PathHunter beta-arrestin, luminescence; 0% DMSO wells, 100% apelin | activation, % at 20 µM | AID 2520;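 active = activation more than six SD over the plate average, tested at 20 µM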;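 note: 0% = DMSO alone and 100% = apelin-13 at 10 nM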
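Test system: CHO-K1 APJ beta-arrestin complementation cell line | Compound: Single test compound dose, 20 µM final, 1% DMSO | Incubation: Compound 90 min 25 °C, reagent 1 h | Measured by: beta-gal luminescence | Read-out basis: APJ–arrestin association signal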
CXCR6 block: CXCR6 (human) receptor inhibition | 0.36% of 360,000 active | inhibition, % at 20 µM | O00574 | AID 602244 | CHO-K1 PathHunter CXCR6 beta-arrestin, luminescence; in the data active = inhibition above about 34%, passing the limit was not always enough;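 note: antagonist mode with CXCL16 agonist at 10 nM final; 0% = 10 nM CXCL16 with DMSO and 100% = unstimulated wells without agonist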
CCR6 antag: CCR6 (human) receptor antagonism. CHO-K1 CCR6 PathHunter beta-arrestin, luminescence, CCL20-stimulated. 0.49% of 340,000 active. AID 493098. inhibition, % at 20 µM;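 active = compounds whose inhibition of the agonist-driven luminescence signal at 20 µM reaches about 50%, limit read from the data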;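 note: cells stimulated with CCL20 at 14 nM final; plate controls were DMSO with CCL20 for no effect and DMSO without agonist for full effect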
PKA-R2B activ: activates the human PKA-R2B holoenzyme complex; P22694+P31323; PKA-R2B holoenzyme dissociation, Cy5-IP20 fluorescence polarization; R2B truncated from residue 108, S112A mutant; 0% DMSO only, 100% 113 µM cGMP; activation, % at 11.4 µM; 0.079% of 340,000 active; AID 504700;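 active = activation above a cutoff set at the mean over all compounds plus 3 SD, cut at about 18% in these data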;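 note: higher means more holoenzyme dissociation and a rise in polarization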
Target sequence (P31323 whole entry, looked up, other chains not shown, the tested form may be a part): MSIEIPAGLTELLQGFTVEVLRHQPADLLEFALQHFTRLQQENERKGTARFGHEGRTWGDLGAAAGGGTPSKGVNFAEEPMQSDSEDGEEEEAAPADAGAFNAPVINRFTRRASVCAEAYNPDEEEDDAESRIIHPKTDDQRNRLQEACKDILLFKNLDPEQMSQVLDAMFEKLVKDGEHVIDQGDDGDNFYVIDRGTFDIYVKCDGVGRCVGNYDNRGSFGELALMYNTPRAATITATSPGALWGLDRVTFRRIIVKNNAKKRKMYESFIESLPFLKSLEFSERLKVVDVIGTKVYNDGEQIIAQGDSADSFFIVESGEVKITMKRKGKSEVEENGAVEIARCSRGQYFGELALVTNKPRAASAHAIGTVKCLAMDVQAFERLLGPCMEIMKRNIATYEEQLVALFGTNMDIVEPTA
APJ antagonist: blocks the human apelin receptor APJ; CHO-K1 APJ beta-arrestin complementation, luminescence; inhibition, % at 20 µM; 0.32% of 330,000 active;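 active = inhibition above about 40% at 20 µM, limit read from the data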;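 note: cells challenged with 10 nM apelin-13 agonist together with compound; plate controls were apelin-13 plus DMSO wells for no effect and DMSO wells lacking apelin-13 for full effect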
APJ antag confirm: confirmation of human APJ apelin receptor antagonists; inhibition, % at 20 µM; shares compounds with APJ antagonist; APJ beta-arrestin recruitment, luminescence, antagonist mode; 66% of 950 active; in the data active = inhibition above about 50%
The depositor's hits bear a star; / = not tested or not shown. The list is not random: actives were taken first. Their share in the collection is about 0.88%.

SMILES | PKA-R1A act | APJ agonist | CXCR6 block | CCR6 antag | PKA-R2B activ | APJ antagonist | APJ antag confirm
CN(C)c1ccc(NC(=O)CSc2nc3ccccc3c(=O)n2CC2CCCO2)cc1 (stereo not given) | 3 | 2 | 3 | -2 | -5 | -8 | /
CC1(C(=O)Nc2cccc(NS(C)(=O)=O)c2)CCN1Cc1ccccc1OC(F)F (stereo not given) | / | / | -2 | / | / | / | /
Cc1c(Cl)cccc1NC(=O)Cn1cc(C(F)(F)F)cc(Cl)c1=O | 10 | -4 | 0 | 4 | -9 | 4 | /
O=C(CNC1CCCCCC1)c1cccs1 | 1 | -11 | 1 | 33 | 1 | 67* | 48
CCN(CC)CC(=O)c1ccc(-c2ccccc2)cc1 | -6 | -19 | 30 | 72* | -2 | 94* | 114*
COc1ccccc1NC(=O)CCC(=O)OCC(=O)c1ccc(C)c([N+](=O)[O-])c1 | -6 | -23 | 33 | 35 | -6 | 50* | 62*
O=[N+]([O-])c1cc(Cl)ccc1Sc1cccc2cccnc12 | 13 | -1 | 6 | 20 | -4 | 3 | /
CCOC(=O)/C=C/C(=O)Nc1ccc(S(=O)(=O)Nc2c(C)cc(C)cc2C)cc1 | 1 | -1 | -1 | 1 | 8 | 1 | /
Cc1ccc(NC(=O)CC(=O)Nc2ccc(C)cc2C)c(C)c1 | -4 | -1 | -29 | 9 | -2 | 12 | /
Cc1ccc(C(=O)COC(=O)CCC(=O)NC2CCCCC2)cc1[N+](=O)[O-] | -3 | -10 | 22 | 27 | -15 | 49* | 35
O=[N+]([O-])c1ccc(/C=N/Nc2ccc3ccccc3c2)o1 | -17 | -9 | 42* | 63* | -11 | 67* | 81*
O=[N+]([O-])c1ccc(NC(=S)NCCc2ccccc2)cc1 | -14 | -3 | 8 | 23 | -4 | 18 | /
COc1ccc(NC(=O)[C@@H](NC(=O)c2ccccc2)C(C)C)cc1S(=O)(=O)N1CCCCC1 | -17 | -3 | 6 | 0 | -10 | -10 | /
Cc1ccccc1CNC(=O)C1CCC(=O)N(C2CC2)C1 (stereo not given) | -7 | -8 | 12 | 1 | 2 | 2 | /
Cc1c(NS(=O)(=O)c2ccc(Cl)c(C(=O)OCC(=O)NCc3ccco3)c2)c(=O)n(-c2ccccc2)n1C | 1 | 0 | -2 | -3 | 2 | 49* | 4
O=C(CCC(=O)Nc1ccccc1)NNC(=O)C(c1ccccc1)c1ccccc1 | -20 | -3 | -4 | -6 | -17 | 3 | /
O=C1CN(C(=O)c2ccc(Cl)c([N+](=O)[O-])c2)c2ccccc2N1 | -6 | -1 | 3 | 4 | 0 | 41* | -8
C=C1C(=O)O[C@@H]2[C@H]1CC[C@H](C)[C@]1(O)CCC(=O)[C@@]21C | 14 | -4 | -6 | 5 | 6 | 9 | /
CN(CCCC(=O)O)c1ccc(N=Nc2ccc([N+](=O)[O-])cc2)cc1 | 5 | -10 | 56* | 65* | -3 | 46* | 89*
O=C(Cn1cccc1C(=O)c1ccccc1)NCCCN1CCc2ccccc2C1 | 1 | -1 | 14 | 27 | 4 | 2 | /
O=C1C(Cl)=C(N2CCCCCC2)C(=O)N1c1ccc(Cl)cc1 | 5 | -2 | -10 | 19 | -2 | 15 | /
C=C1C(=O)O[C@@H]2C[C@@H](C)[C@@H]3C=CC(=O)[C@@]3(C)[C@@H](OC(C)=O)[C@H]12 | / | -10 | / | 50 | / | 46* | 77*
CCOC(=O)/C=C/S(=O)(=O)c1ccc(NC(C)=O)cc1 | -2 | 0 | 34 | 48 | 0 | 44* | 83*
CN(C)CC(=O)c1ccc(-c2ccccc2)cc1 | 0 | -11 | 9 | 30 | 6 | 46* | 73*
CCCCCCCC(=O)Oc1ccc(C(=O)Nc2cc(C)on2)cc1 | 10 | 2 | -10 | 1 | 2 | -28 | /
N#CC(c1cccc(Cl)c1)c1ccc2c(C(F)(F)F)cc(C(F)(F)F)nc2n1 (stereo not given) | -7 | -10 | 35 | 50 | 7 | 46* | 76*
COc1cccc(C(=O)NC2CCNCC2)c1 | -3 | -1 | 4 | 8 | -3 | 12 | /
